High-throughput results deposited in PubChem BioAssay by Sanford-Burnham Center for Chemical Genomics.
hIAP inh: human IAP inhibition; purified IAP, CDP-Star luminescence, 30 min; inhibition, % at 10 µM; 0.12% of 330,000 active;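 active means inhibition reaching a set limit with compound at 10 µM in the primary screen, cut at about 35% in these data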;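 further: plate controls were DMSO wells with enzyme for no effect and no-enzyme buffer wells for full effect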
Target sequence (P09923 whole entry, looked up): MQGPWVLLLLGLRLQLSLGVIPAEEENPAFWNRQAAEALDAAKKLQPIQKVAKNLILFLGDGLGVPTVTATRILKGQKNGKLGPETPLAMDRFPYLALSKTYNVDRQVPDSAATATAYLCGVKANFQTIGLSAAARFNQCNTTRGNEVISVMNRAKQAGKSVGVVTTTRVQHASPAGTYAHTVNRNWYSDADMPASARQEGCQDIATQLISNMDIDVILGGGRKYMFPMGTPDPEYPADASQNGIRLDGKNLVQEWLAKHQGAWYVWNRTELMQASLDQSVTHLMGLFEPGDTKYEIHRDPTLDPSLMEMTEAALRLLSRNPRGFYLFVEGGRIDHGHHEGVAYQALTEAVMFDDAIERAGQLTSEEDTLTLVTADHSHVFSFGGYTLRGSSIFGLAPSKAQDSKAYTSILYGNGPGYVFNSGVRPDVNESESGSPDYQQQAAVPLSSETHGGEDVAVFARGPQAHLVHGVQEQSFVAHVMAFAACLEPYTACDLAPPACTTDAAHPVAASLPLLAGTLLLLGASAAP
mIAP inh: mouse IAP inhibition. 0.2% of 330,000 active. inhibition, % at 10 µM. purified mouse IAP, CDP-Star luminescence, 30 min;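 active means inhibition of at least 40% at 10 µM in the primary screen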;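 further: plate controls were DMSO with enzyme for no effect and no enzyme wells for full effect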
hIAP activ: human IAP activation. P09923. purified human IAP, CDP-Star luminescence, 30 min; hits give high values; 1 = vehicle-only enzyme, 0 = enzyme-free background. activation factor at 10 µM. 0.16% of 330,000 active;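 active means activation factor of the enzyme at least 2-fold when tested at 20 µM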
bIAP inh: blocks bovine intestinal alkaline phosphatase activity. 190,000 tested, under 10 active. inhibition, % at 20 µM. purified bovine IAP, CDP-star luminescence, 30 min;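 active means over 50% inhibition of intestinal alkaline phosphatase at 20 µM in the single-dose screen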
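Assay system – bovine IAP enzyme · Quantity – bovine IAP at 1/65,000,000 final dilution · Detection – CDP-star luminescence signal · Times – 30 min reaction at room temperature · Also added – CDP-star substrate at 30 µM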
bIAP act: increases bovine intestinal alkaline phosphatase activity. purified bovine IAP, CDP-star luminescence, 30 min; hits give high values; fold of DMSO-control signal, blank-subtracted. activation factor at 20 µM. 0.17% of 200,000 active. AID 1016;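 active means activation factor of 2 or more at 20 µM, a signal rise over negative controls twice the positive control's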
mIAP act: mouse IAP activation. muIAP, CDP-Star luminescence, 30 min; hits give high values; 1 = vehicle-only enzyme signal, 0 = enzyme-free wells. activation factor at 10 µM. 0.24% of 330,000 active;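 active means activation factor of at least 2 at 20 µM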
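System: Mouse IAP enzyme | Also added: CDP-Star substrate | Dosing: Compounds dispensed in DMSO | Schedule: 30 min enzyme-substrate-compound incubation at room temperature | Technique: Chemiluminescence readout | Control set: DMSO-only wells and no-enzyme negative control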
mIAP inh conf: mouse IAP inhibition confirmation; shares compounds with mIAP inh; purified mouse IAP, CDP-Star luminescence, 30 min; inhibition, % at 10 µM; 4.7% of 11,000 active; AID 434971;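 active means inhibition of at least 40% at 10 µM in either of the two replicates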;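 further: plate controls were DMSO wells with enzyme for no effect and buffer wells lacking enzyme for full effect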
* hit, by the source's call; i = inactive; . = no result given. The list is not random: actives were taken first. Their share in the collection is about 0.77%.

SMILES | hIAP inh | mIAP inh | hIAP activ | bIAP inh | bIAP act | mIAP act | mIAP inh conf
O=C(Nc1cccc(Cl)c1)Nc1nc(-c2ccccc2)cs1 | -13 | -184 | 1.1 | . | 0.4 | 2.8* | -116
Cc1ccccc1NC(=O)CSc1nnnn1C | -6 | -8 | 1.1 | 2 | 1 | 1.1 | .
C#CCOCCOCCOCCNc1nc(N2CCN(C(=O)CCCCCCCCCCNC(=O)Cn3cc(CCCCCN)nn3)CC2)nc(N2CCN(C(=O)CCCCCCCCCCNC(=O)[C@H]([C@@H](C)CC)n3cc(CCCCN=C(N)N)nn3)CC2)n1 | -19 | i | 1.2 | . | . | 9.7* | i
C=CCc1cc(Cl)ccc1OC(=O)Nc1cccc(Cl)c1 | -9 | -202 | 1.1 | . | . | 3* | -105
COc1cccc(C(C)NC(=O)Nc2cccc(C(F)(F)F)c2)c1 (centres undefined) | -50 | -426 | 1.5 | 15 | 0.8 | 5.3* | -284
CCC(C(=O)NCc1ccc(F)cc1)N(Cc1cccs1)C(=O)c1snc(C(N)=O)c1N (centres undefined) | -3 | 4 | 1 | . | . | 0.96 | .
C#CCOCCOCCOCCNc1nc(N2CCN(C(=O)CCCCCCCCCCNC(=O)[C@@H](CCC(=O)O)n3cc(CCCCCN)nn3)CC2)nc(N2CCN(C(=O)CCCCCCCCCCNC(=O)[C@H]([C@@H](C)CC)n3cc(CCCCCN)nn3)CC2)n1 | -2 | -120 | 1 | . | . | 2.2* | -176
COc1ccc(C(C)NC(=O)C2CCCC2)cc1OC (centres undefined) | -6 | -4 | 1.1 | . | . | 1 | .
S=c1[nH]nc(-c2cccnc2)n1/N=C/C=C/c1ccco1 | 3 | 47* | 0.97 | 3 | 1 | 0.53 | 60*
CCOC(=O)Cc1csc(NC(=O)CN2C(=O)c3ccccc3C2=O)n1 | -2 | 0 | 1 | . | . | 1 | .
COc1ccc(S(=O)(=O)N(C)C[C@H]2Oc3ccc(NC(=O)NC4CCCCC4)cc3C(=O)N([C@H](C)CO)C[C@@H]2C)cc1 | 6 | -373 | 0.94 | . | . | 4.7* | -174
Cn1nc(OC(=O)Nc2cccc(Cl)c2)cc1C(F)(F)F | 6 | -241 | 0.94 | 7 | 0.9 | 3.4* | -151
COc1ccc(NC(=O)NC23CC4(C)CC(C)(CC(C)(C4)C2)C3)cc1 | -30 | -207 | 1.3 | 0 | 1 | 3.1* | -108
COC(=O)C/C=N/N=C1/NC(=O)/C(=C/C(=O)O)S1 | 18 | 54* | 0.82 | . | . | 0.47 | 42*
Cc1noc(C)c1COc1ccc(C(=O)N2CCN(c3ccccc3O)CC2)cc1 | 7 | -4 | 0.93 | . | . | 1 | .
CNC(=S)NNC(=O)c1cccn(Cc2ccc(Cl)c(Cl)c2)c1=O | -81 | 22 | 1.8 | -19 | 1.2 | 0.78 | .
COc1ccc(N=C2NC(=O)/C(=C\c3ccco3)S2)cc1 | 1 | 40* | 0.99 | -7 | 1.1 | 0.6 | 59*
O=C(NCc1ccc2c(c1)OCO2)c1cc(-c2ccccc2)c(N2CCOCC2)s1 | -18 | -81 | 1.2 | . | . | 1.8 | .
O=C(CSc1nnc(-c2ccco2)o1)c1ccccc1 | -10 | 44* | 1.1 | 6 | 0.9 | 0.56 | 43*
COc1ccc(C)cc1S(=O)(=O)n1nc(C)cc1C | -13 | 5 | 1.1 | -8 | 1.1 | 0.95 | .
O=C(Nc1cccc(F)c1)Nc1cccc(Cl)c1 | -14 | -259 | 1.1 | . | . | 3.6* | -111
Cc1ccc(NC(=S)N2CCN(C(=O)C3CCCO3)CC2)cc1 (centres undefined) | 1 | -2 | 0.99 | 5 | 1 | 1 | .
Cn1cc(S(=O)(=O)N2CCCC2)cc1C(=O)NCc1ccccc1Cl | 13 | -23 | 0.87 | . | . | 1.2 | .
Cc1ccc(NC(=S)NC(=O)/C=C/c2ccco2)c(O)c1 | -1 | 47* | 1 | -3 | 1 | 0.53 | 54*
N/C(=N\OC(=O)c1cccc2ccccc12)c1cccc([N+](=O)[O-])c1 | 5 | -3 | 0.95 | 11 | 0.9 | 1 | .
SMILES | hIAP inh | mIAP inh | hIAP activ | bIAP inh | bIAP act | mIAP act | mIAP inh conf
Cc1ccc(S(=O)(=O)N2CCC(C(=O)Nc3cc(C(F)(F)F)ccc3N3CCOCC3)CC2)cc1C | 7 | -15 | 0.93 | . | . | 1.2 | .
CCOC(=O)C1Nc2ccc(C(=O)O)cc2C2C=CCC12 (centres undefined) | -6 | 14 | 1.1 | . | . | 0.86 | .
O=C(N/N=C/c1cc(Cl)cc([N+](=O)[O-])c1O)c1ccccc1NS(=O)(=O)c1cccs1 | -22 | 41* | 1.2 | . | . | 0.59 | 44*
O=C(CSc1nnc(C2CC2)n1CC1CCCO1)Nc1ccccc1Cl (centres undefined) | 8 | 8 | 0.92 | . | . | 0.92 | .
Cc1cccc(NC(=O)NC(C)CCc2ccccc2)c1 (centres undefined) | -4 | -180 | 1 | -13 | 1.1 | 2.8* | -183
CCC(C)NC(=O)Nc1ccc2c(c1)N(C)C(=O)c1ccccc1S2 (centres undefined) | -6 | -240 | 1.1 | -260 | 3.6* | 3.4* | -100
CCOC(=O)CSC1=Nc2ccccc2C2=NC(CC(=O)NCc3ccc4c(c3)OCO4)C(=O)N12 (centres undefined) | 20 | 44* | 0.8 | -2 | 1 | 0.56 | 59*
CCCSc1n[nH]c(NC(C)=O)n1 | -3 | 7 | 1 | 0 | 1 | 0.93 | .
CC(N=Cc1cccc(O)c1O)c1ccccc1 (centres undefined) | 20 | 60* | 0.8 | 17 | 0.8 | 0.4 | 67*
COCCN(C(=O)COC(=O)c1ccccc1NCc1ccco1)c1c(N)n(Cc2ccccc2)c(=O)[nH]c1=O | -5 | -1 | 1.1 | . | . | 1 | .
CCOC(=O)Oc1c(OC)cc(C(=O)O[C@@H]2C[C@@H]3CN4CCc5c([nH]c6cc(OC)ccc56)[C@H]4C[C@@H]3[C@H](C(=O)OC)[C@H]2OC)cc1OC | 4 | 9 | 0.96 | . | . | 0.91 | .
O=[N+]([O-])c1ccccc1NC(=S)N/N=C/c1ccc(O)c(O)c1 | 13 | 75* | 0.87 | 18 | 0.8 | 0.25 | 72*
O=C(O)COc1ccc(F)cc1Br | -1 | 4 | 1 | . | . | 0.96 | .
COc1cc(NS(=O)(=O)c2ccc(NC(=S)NC(=O)/C=C/c3ccco3)cc2)ncn1 | 10 | 42* | 0.9 | -3 | 1 | 0.58 | 64*
NS(=O)(=O)c1ccc(Nc2nc(-c3ccc(O)cc3O)cs2)cc1 | -7 | 40* | 1.1 | -19 | 1.2 | 0.59 | 60*
CCn1c(CSCc2ccc(Cl)cc2)nnc1SCC(=O)Nc1cccc(C(=O)O)c1 | -3 | -5 | 1 | 9 | 0.9 | 1 | .
O=C(Nc1nc(-c2ccco2)c(-c2ccco2)s1)C1CC(=O)N(c2ccc3c(c2)OCCO3)C1 (centres undefined) | 9 | 54* | 0.91 | 5 | 0.9 | 0.46 | 69*
COc1ccc(C(=O)OCC(=O)Nc2ncc([N+](=O)[O-])s2)cc1OC | 12 | 63* | 0.88 | . | . | 0.37 | 76*
O=C1CCC(C(=O)N2CCCC(Nc3ccc(F)cc3)C2)=NN1 (centres undefined) | 0 | 9 | 1 | . | . | 0.91 | .
O=C(NCCNCCO)C1(C(F)(F)F)C/C(=C\CCO)CCCO1 (centres undefined) | -1 | -6 | 1 | . | . | 1.1 | .
NC(=O)c1ccc(NC(=O)COC(=O)CCN2C(=O)c3ccccc3C2=O)cc1 | 19 | 8 | 0.81 | . | . | 0.92 | .
CSCCC(NC(=O)c1ccccc1Cl)C(=O)NNC(=O)c1csc(N2CCOCC2)n1 (centres undefined) | -81 | -2 | 1.8 | . | . | 1 | .
